Results pooled from the literature.
Each line is one published result; the experiments were not run side by side.
PLCD1: 1-phosphatidylinositol 4,5-bisphosphate phosphodiesterase delta-1 (PLCD1, Homo sapiens, UniProt P51178)
CSNK1D: Casein kinase I isoform delta (CSNK1D, Homo sapiens, UniProt P48730)
HTR2B: 5-hydroxytryptamine receptor 2B (HTR2B, Homo sapiens, UniProt P41595)
FLT3 ITD: Receptor-type tyrosine-protein kinase FLT3 (FLT3, Homo sapiens, UniProt P36888, ITD)

Structure (SMILES) | target | test | measurement | value
CCOc1ccc(C(=O)CC(SCc2ccccc2)C(=O)O)cc1 (centres unmarked) | PLCD1 | ligand displacement, FP | Ki | > 1000 µM
Brc1ccc2nccnc2c1 | CSNK1D | binding, SPR | Kd | > 50 µM
COc1cc2c3c(c1OC)-c1c(OC)ccc(-c4ccc(C#N)cc4)c1CC3N(C)CC2 (centres unmarked) | HTR2B | ligand displacement, radioligand | Ki | 0.856 µM
CNC(=O)c1ccc(OC)c(Br)c1 | CSNK1D | binding, SPR | Kd | > 50 µM
O=C(NCCN1CCCCC1)c1ccc(-c2nc3ccc4[nH]ncc4c3c3c2CCCC3)cc1 | FLT3 ITD | enzyme activity, inhibitor | IC50 | 0.741 µM
c1ccc(CNCc2ccc(CN3CCCNCCNCCCNCC3)cc2)nc1 | CSNK1D | binding, SPR | Kd | > 50 µM
CN(C)CCNC(=O)c1ccc(-c2nc3ccc4[nH]ncc4c3c3c2CCCCC3)c(F)c1 | Receptor-type tyrosine-protein kinase FLT3 (FLT3, Homo sapiens, UniProt P36888) | enzyme activity, inhibitor | IC50 | 0.053 µM
COc1ccccc1C(=O)CC(SCc1ccc(Cl)cc1)C(=O)O (centres unmarked) | PLCD1 | ligand displacement, FP | Ki | > 1000 µM
Cc1n[nH]c2ccc3nc(-c4ccc(C(=O)NCCN(C)C)cc4)c4c(c3c12)CCCC4 | Receptor-type tyrosine-protein kinase FLT3 (FLT3, Homo sapiens, UniProt P36888, F691L) | enzyme activity, inhibitor | IC50 | 0.053 µM
CN(C)C(=O)c1cc2cnc(Nc3ccc(C(=O)NCCCCCCOc4cccc5c4C(=O)N(C4CCC(=O)NC4=O)C5=O)cc3)nc2n1C1CCCC1 (centres unmarked) | Aurora kinase C (AURKC, Homo sapiens, UniProt Q9UQB9) | binding, competition with immobilised ligand | Kd | < 0.2 µM
O=C(NCC1CC1)c1ccc(-c2nc3ccc4[nH]ncc4c3c3c2CCCC3)cc1 | FLT3 ITD | enzyme activity, inhibitor | IC50 | > 1 µM
CCOc1ccc(C(=O)CC(SCc2ccccc2Br)C(=O)O)cc1 (centres unmarked) | PLCD1 | ligand displacement, FP | Ki | > 1000 µM
Cc1n[nH]c2ccc3nc(-c4ccc(C(=O)N(C)CCN(C)C)cc4)c4c(c3c12)CCC(F)(F)C4 | FLT3 ITD | enzyme activity, inhibitor | IC50 | > 1 µM
N#Cc1ccc(O)cc1F | CSNK1D | binding, SPR | Kd | 20 to 50 µM
CCOc1ccc(C(=O)CC(SCc2cccc(Br)c2)C(=O)O)cc1 (centres unmarked) | PLCD1 | ligand displacement, FP | Ki | 630 µM
O=c1[nH]c(N2CCCC2)nc2ccccc12 | CSNK1D | binding, SPR | Kd | 43.8 µM
Cc1n[nH]c2ccc3nc(-c4ccc(C(=O)NCCN(C)C)cc4F)c4c(c3c12)CCCC4 | Receptor-type tyrosine-protein kinase FLT3 (FLT3, Homo sapiens, UniProt P36888, D835Y) | enzyme activity, inhibitor | IC50 | 0.005 µM
CNc1cncc(Cl)n1 | CSNK1D | binding, SPR | Kd | > 50 µM
COc1cc2c3c(c1OC)-c1c(OC)ccc(N4CCOCC4)c1CC3N(C)CC2 (centres unmarked) | 5-hydroxytryptamine receptor 2C (HTR2C, Homo sapiens, UniProt P28335) | cell-free assay, radioligand | Ki | 2.71 µM
CN(C)CCNC(=O)c1ccc(-c2nc3ccc4[nH]ncc4c3c3c2CCCC3)cc1 | FLT3 ITD | enzyme activity, inhibitor | IC50 | 0.086 µM
CCOc1ccc(C(=O)CC(SCc2ccc(Cl)cc2)C(=O)OC)cc1 (centres unmarked) | PLCD1 | ligand displacement, FP | Ki | > 1000 µM
c1ccc(-c2nnc(NCc3ccccn3)o2)cc1 | CSNK1D | binding, SPR | Kd | > 50 µM
COc1cc2c3c(c1OC)-c1c(OC)ccc(O)c1CC3N(C)CC2 (centres unmarked) | HTR2B | ligand displacement, radioligand | Ki | 1.42 µM
CCOc1ccc(C(=O)CC(SCc2ccc(Cl)cc2)C(=O)O)cc1 (centres unmarked) | PLCD1 | ligand displacement, FP | Ki | 780 µM
CSCC[C@H](NC(C)=O)C(=O)N[C@@H](CC(=O)O)C(=O)N[C@@H](Cc1ccccc1)C(N)=O | Gastrin/cholecystokinin type B receptor (CCKBR, Homo sapiens, UniProt P32239) | β-arrestin recruitment, agonist | EC50 | 18.7 µM
CCOC(=O)c1cc(-c2ccc(OCC)cc2)oc1-c1ccc(Cl)cc1 | PLCD1 | ligand displacement, FP | Ki | > 100 µM
CCn1c2ccccc2c2cc(Nc3ccnc(NCCCN4CCOCC4)n3)ccc21 | CSNK1D | binding, SPR | Kd | > 50 µM
COc1ccc(C(=O)CC(SCc2ccc(Cl)cc2)C(=O)O)cc1 (centres unmarked) | PLCD1 | ligand displacement, FP | Ki | > 1000 µM
Cc1n[nH]c2ccc3nc(-c4ccc(C(=O)NCCN(C)C)cn4)c4c(c3c12)CCCCC4 | FLT3 ITD | enzyme activity, inhibitor | IC50 | 0.419 µM
